# Compound activity: PubChem, Johns Hopkins Ion Channel Center
# Rows were chosen to be rich in hits. Some 2.9% of all compounds tested hit in one or more screens of this group.
# TRPC6 inhibitor: blocks the mouse TRPC6 cation channel; B-score at 10 µM; actives 1.1% (n = 310,000); HEK293-TRPC6, membrane potential dye, ACh-evoked depolarization; hits give low values;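 active = B-score under library mean minus 3 SD, initial fluorescence not abnormally high, positive integrated signal ratio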;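 note: B-score derived from integrated fluorescence ratio over the kinetic read; more negative B-score means stronger inhibition of depolarization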
# Target sequence (Q61143 whole entry, looked up): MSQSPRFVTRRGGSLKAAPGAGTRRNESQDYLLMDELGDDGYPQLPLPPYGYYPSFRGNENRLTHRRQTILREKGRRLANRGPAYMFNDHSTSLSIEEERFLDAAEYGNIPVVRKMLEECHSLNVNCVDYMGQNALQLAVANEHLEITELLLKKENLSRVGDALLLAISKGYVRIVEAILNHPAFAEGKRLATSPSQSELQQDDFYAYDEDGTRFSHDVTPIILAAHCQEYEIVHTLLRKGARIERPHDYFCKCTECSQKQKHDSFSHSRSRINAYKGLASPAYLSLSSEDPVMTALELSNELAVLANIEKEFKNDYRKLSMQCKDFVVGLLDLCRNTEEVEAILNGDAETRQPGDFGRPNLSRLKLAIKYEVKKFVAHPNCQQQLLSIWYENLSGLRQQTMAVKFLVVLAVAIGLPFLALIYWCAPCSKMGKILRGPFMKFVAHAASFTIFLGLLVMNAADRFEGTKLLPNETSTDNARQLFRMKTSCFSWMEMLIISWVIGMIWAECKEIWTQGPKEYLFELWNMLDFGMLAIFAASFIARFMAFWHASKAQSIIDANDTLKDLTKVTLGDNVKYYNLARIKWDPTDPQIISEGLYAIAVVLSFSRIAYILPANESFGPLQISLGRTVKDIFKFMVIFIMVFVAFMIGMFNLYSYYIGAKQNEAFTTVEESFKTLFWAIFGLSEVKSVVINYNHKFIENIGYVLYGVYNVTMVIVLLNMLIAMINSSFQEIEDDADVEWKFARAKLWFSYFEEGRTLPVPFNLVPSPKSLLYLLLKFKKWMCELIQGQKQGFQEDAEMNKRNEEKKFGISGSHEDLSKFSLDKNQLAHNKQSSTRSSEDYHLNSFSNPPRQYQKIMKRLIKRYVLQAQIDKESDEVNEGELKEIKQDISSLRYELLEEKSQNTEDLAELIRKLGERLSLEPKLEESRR
# TRPC6 activator: mouse TRPC6 channel activation | Q61143 | HEK293-TRPC6 membrane potential dye fluorescence; hits give high values | B-score at 10 µM | actives 0.13% (n = 310,000) | AID 2550;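 active = B-score of the integrated fluorescence ratio above library mean plus 3 SD, and starting fluorescence ratio within library mean plus 5 SD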;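 note: higher score means more depolarization so channel activation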
# Kir21 block: inhibitors of mouse Kir2.1 inward-rectifier potassium channel; P35561; HEK293-Kir2.1, FluxOR thallium flux fluorescence; hits give low values; B-score at 10 µM; actives 0.85% (n = 310,000); AID 1672;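 active = fluorescence ratio B-score at or below minus 3 SD of library scores, with starting-brightness B-score within 2 SD, cut at about -4.2 in these data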;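 note: channel flux triggered by added potassium and thallium sulfate stimulus; B-score of peak minus minimum fluorescence over baseline after thallium stimulus; more negative B-score means stronger Kir2.1 block with less thallium influx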
# TRPC4 potent: allosteric potentiators of mouse TRPC4 channel; Q9QUQ5; HEK293 TRPC4beta/mu-opioid, DAMGO EC20, Fluo-4 Ca2+ flux; hits give high values; actives 0.42% (n = 310,000); B-score at 10 µM; AID 2227;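 active = B-score of calcium response area above 5 SD of library B-scores, with initial fluorescence ratio within 5 SD of library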;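 note: B-score of integrated fluorescence ratio over time as area under calcium response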
# TRPC4 inh: blocks the mouse TRPC4 cation channel. Q9QUQ5. HEK293 TRPC4beta/mu-opioid, DAMGO-evoked Fluo4 calcium flux; hits give low values. B-score at 10 µM. actives 0.39% (n = 300,000). AID 2247;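 active = B-score over 3 SD under the library average, no early fluorescence shift, positive overall ratio signal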
#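 Signal: kinetic Fluo4 fluorescence imaging of calcium influx. Material: stable TRPC4beta/mu-opioid receptor HEK293 cells. Probe or stimulus: DAMGO in two steps, submaximal then maximal.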
# TRPC4 act: activators of mouse TRPC4 channel. HEK293 TRPC4beta/mu-opioid, Fluo4 calcium fluorescence; hits give high values. actives 0.49% (n = 310,000). Q9QUQ5. B-score at 10 µM;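 active = B-score above 5 SD of library B-scores, and initial fluorescence ratio not above library mean plus 5 SD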;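 note: positive B-score marks a calcium rise read as TRPC4 activation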
#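 Assay system – TRPC4beta and mu-opioid receptor HEK293 stable cells · Measured by – Fluo4 fluorescence, kinetic · Schedule – dye loading 45 min room temperature, 110 s kinetic read · Read-out – B-scored integrated calcium fluorescence ratio · Controls – buffer and maximal DAMGO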
# Starred values were filed as active, the others as inactive; i = inactive.
SMILES,TRPC6 inhibitor,TRPC6 activator,Kir21 block,TRPC4 potent,TRPC4 inh,TRPC4 act
CCn1cc(CCC(=O)NCc2ccccc2OC)c2ccccc21,i,i,-6.7*,i,i,i
CCC(=O)N(CC)c1nc(-c2ccc(OC)cc2)cs1,i,i,-0.02,i,i,i
C=CCN(C(=O)Cn1nnc2ccccc21)C(C(=O)NCCOC)c1ccc(OC)cc1OC (configuration not stated),i,i,0.42,i,i,i
COc1ccccc1-c1nnc(SC(C(=O)c2c[nH]c3ccccc23)c2ccccc2)n1C (configuration not stated),i,i,-1.2,i,i,i
OC(CNCc1ccccc1F)COc1cccc2ccccc12 (configuration not stated),i,i,-6.9*,i,i,i
COc1ccc(C(C(=O)NC2CCCCC2)N(C(=O)Cc2c[nH]c3ccccc23)c2ccccc2C)cc1OC (configuration not stated),i,i,2.5,11*,i,i
CC(C)Cc1ccc(C(C)C(=O)Nc2cccnc2)cc1 (configuration not stated),i,i,2.9,i,i,45*
C1CCC(C(CC2CCCCN2)C2CCCCC2)CC1 (configuration not stated),i,i,-7.5*,i,i,i
CCOC(=O)c1c(C)n(-c2ccc(C)cc2)c2ccc(OCC(O)CNCC3CCCO3)cc12 (configuration not stated),i,i,-3.1,33*,i,i
CC(C)N(CC(N)=O)C(=O)Cc1coc2cc3c(cc12)CCC3,i,i,1,13*,i,i
CC(C)C1=Nc2cccc3cccc(c23)N1,i,i,-0.73,i,-6*,i
Cn1nnnc1SCC(=O)c1ccc(Br)s1,i,i,0.75,i,i,i
CN(Cc1cn(C)nc1-c1ccc(Oc2ccccc2)cc1)Cc1cnc2ccccn12,i,i,-5.1*,i,i,i
Oc1ccc(/C=N/NC(=S)NCC2CCCO2)cc1 (configuration not stated),i,i,-0.19,i,i,i
Cc1cc(C)n2[nH]c(=O)c(N=Nc3cccc(C(F)(F)F)c3)c2n1,i,i,0.59,i,i,i
Cc1ccc(C(=O)CCC2CCCCC2=O)cc1 (configuration not stated),i,i,0.58,i,i,i
COc1ccccc1N1CCN(CCCCOc2ccc(C)cc2C)CC1,i,i,-1.8,i,i,i
CN(C)CCn1c(=S)[nH]c2ccccc2c1=O,i,i,1.4,11*,i,i
CN1CCC(OC(=O)c2ccccc2)CC1,i,i,0.23,i,i,i
CCCc1ccc2oc(C(=O)NCCN3CCCC(O)C3)c(C)c2c1 (configuration not stated),i,i,-2.8,i,i,i
CC1(c2ccc(OC(F)F)cc2)NC(=O)N(CC(=O)c2ccc3c(c2)OCO3)C1=O (configuration not stated),i,i,0.29,i,i,62*
O=C(NCc1ccco1)C(c1ccccc1F)N(Cc1cccnc1)C(=O)Cn1nnc2ccccc21 (configuration not stated),i,i,0.22,i,i,i
COc1ccc(C(CNC(=O)c2cccc(Br)c2)N2CCCC2)cc1 (configuration not stated),i,i,-1.9,i,i,89*
O=c1ccc(OCCOc2ccccc2)nn1-c1ccccc1,i,i,0.07,17*,i,i
CC(c1nnnn1C(C)(C)C)N(Cc1cccnc1)Cc1ccccc1Cl (configuration not stated),i,i,-4.3*,i,i,i
SMILES,TRPC6 inhibitor,TRPC6 activator,Kir21 block,TRPC4 potent,TRPC4 inh,TRPC4 act
N#CC(C#N)=c1ccc2c(c1)N1C3=C(CCCC3)CC3CCCCC31N=2 (configuration not stated),-8.5*,i,1.1,i,i,i
COc1ccccc1N1CCN(C2CCCN(S(=O)(=O)c3ccccc3)C2)CC1 (configuration not stated),i,i,0.67,i,-6*,i
CCCNC(=O)OCc1cccnc1Sc1ccc(C)cc1,i,i,0.39,i,i,i
CCOC(=O)C1(Cc2ccccc2)CCN(Cc2cn[nH]c2-c2ccccc2)CC1,i,i,-4.8*,i,i,126*
COc1cccc(CNC(=O)c2nnn(CC(=O)Nc3ccc(C)c(C)c3)c2N)c1,i,i,0.85,i,i,i
CC(C)COc1ccc(S(=O)(=O)NNC(=O)c2cc3ccccc3o2)cc1,i,i,0.83,i,i,i
CCCN(CCC)CCCNC(=O)c1ccc(CS(=O)(=O)c2c(Cl)cccc2Cl)o1,i,i,2.5,i,i,79*
Cc1ccc(N2C(=O)CSC23C(=O)Nc2ccccc23)cc1 (configuration not stated),i,i,1.8,i,i,i
CCOC(=O)C1(CCOC)CCN(Cc2ccccc2-c2ccco2)CC1,i,i,-2.8,i,i,123*
COc1cc(OC)cc(C(=O)NC(=S)NNC(=O)Cc2cccs2)c1,i,i,0.01,i,i,147*
COc1ccc(-c2nn(-c3ccccc3)cc2C(=O)NCC2CCCO2)cc1 (configuration not stated),i,i,-1.2,i,i,49*
COc1ccccc1NS(=O)(=O)c1cc(C)ccc1C,i,i,-4.6*,i,i,i
c1cncc(-c2nc(NCc3cccs3)c3ccccc3n2)c1,i,i,0.38,i,i,i
Cc1c(C)n2c(SCC(=O)NC3CCCCC3)nnc2[nH]c1=O,i,i,-1.5,i,i,i
COc1ccc(-c2nc(CN3CCC(C(=O)NC4CCCC4)CC3)c(C)o2)cc1OC,i,i,2.2,i,i,101*
Cc1ccc(OCCNCc2ccccc2)c(C)c1,i,i,-4.6*,i,i,i
COc1ccc(S(=O)(=O)Nc2ccccc2SC)cc1C,i,i,-6.7*,i,i,i
CCN1CCN(C(=O)Cn2nc(-c3ccc(Cl)cc3)ccc2=O)CC1,i,i,1.3,i,i,i
CCCCCn1c(=O)[nH]c2cc(C(=O)NCCCN(C)Cc3ccccc3)ccc2c1=O,i,i,-2.6,12*,i,i
Nc1ccc(-c2nc3c(Cl)cc(N)cc3[nH]2)cc1,i,i,0.76,i,i,i
O=C(/C(=N/N=C/c1ccc(O)c(O)c1)c1ccccc1)c1ccccc1,i,i,-4.8*,i,i,i
Brc1ccc2c(c1)OCCOCCOc1cc(Br)ccc1OCCOCCOCCO2,i,i,-2,i,i,i
Cc1nnc(NC(=O)c2cc(S(=O)(=O)N3CCCCC3)ccc2Cl)s1,i,i,2.5,i,i,i
COc1ccc(/C=N/NC(=O)c2snnc2C)c(OC)c1OC,i,i,1.7,i,i,i
Cc1cc(-c2n[nH]c(=S)n2/N=C/c2cc([N+](=O)[O-])ccc2Cl)n[nH]1,i,i,3.8,i,i,i
